In ChEMBL document CHEMBL1914438, “Synthesis and biological activity of novel N-cycloalkyl-(cycloalkylaryl)-2-[(3-R-2-oxo-2H-[1,2,4]triazino[2,3-c]quinazoline-6-yl)thio]acetamides” (2011):
Active and inactive are the calls of the source. The calls are words filed in the database; no cut-off is given here.

How the values were obtained:
[1] = system: NCI-H522; experiment: Cytotoxicity against human NCI-H522 cells assessed as cell growth at 10^-5 M after 48 hrs by SRB assay; format: functional; settings: NCI-H522, 48 h, read-out: Activity
Procedure, shortened: (§1)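 NCI human tumor cell line panel from nine cancer types. Each line was inoculated and preincubated 24–48 h, then exposed to a single concentration (10^-5 M) for 48 h. Growth was read by sulforhodamine B protein staining, measured spectrophotometrically. Value reported as percent growth of treated cells relative to untreated controls.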

[2] = system: Yamadazyma tenuis; experiment: Antifungal activity against Candida tenuis at 1 to 5 mg/mL after 48 to 72 hrs by stiff-plate agar-diffusion method; format: functional, organism-based
Procedure, shortened: (§2)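 Fungal plates run by stiff-plate agar diffusion, substances applied to grooves at 5 mg/mL; 10^9 c.f.u./mL cells; incubation 48–72 h at 28–30 °C. Inhibition zone diameter scored (11–15 mm not sensitive, 16–25 mm sensitive, >25 mm highly sensitive). Nystatin standard; experiments done three times.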

[3] = system: Mycobacterium; experiment: Antibacterial activity against Mycobacterium luteum at 1 to 5 mg/mL after 24 hrs by stiff-plate agar-diffusion method; format: functional, organism-based
Procedure, shortened: (§3)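 Agar diffusion (stiff plate) with test substances at 5 mg/mL in grooves, allowed to diffuse into nutrient agar; inoculum 10^9 c.f.u./mL; bacteria incubated 24 h at 35 °C. Read-out: inhibition zone diameter (not sensitive 11–15 mm, sensitive 16–25 mm, highly sensitive >25 mm). Vancomycin and oxacillin as standards; three repeats.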

[4] = system: HCC 2998; experiment: Cytotoxicity against human HCC2998 cells assessed as cell growth at 10^-5 M after 48 hrs by SRB assay; format: functional; settings: HCC 2998, 48 h, read-out: Activity
Procedure, shortened: (§4)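 NCI 60-cell-line one-dose primary screen: cells inoculated and preincubated 24–48 h, then test agent added at a single 10^-5 M concentration for a further 48 h. Endpoint is sulforhodamine B protein staining read spectrophotometrically. Reported as percent growth relative to untreated control cells.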

[5] = system: A549; experiment: Cytotoxicity against human A549 cells assessed as cell growth at 10^-5 M after 48 hrs by SRB assay; format: functional; settings: A549, 48 h, read-out: Activity; procedure, shortened: as §4
[6] = system: Photobacterium leiognathi; experiment: Antibacterial activity against Photobacterium leiognathi Sh1 assessed as inhibition of bacterial luminescence at 0.25 mg/mL after 10 mins by bioluminometry-based acute action test; format: functional; set-up: scale not given: the % may be the effect or the level left
Procedure, shortened: (§5)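 Marine P. leiognathi Sh1 (Azov Sea shrimp isolate) diluted in chloride solution to 10^5 cells/mL; compounds suspended in DMSO mixed with 1 mL bacterial suspension. Acute test: 10 min at 25 °C, then bioluminescence measured by bioluminometer as % of compound-free control. Tetracycline reference.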

[7] = system: Aspergillus niger; experiment: Antifungal activity against Aspergillus niger at 1 to 5 mg/mL after 48 to 72 hrs by stiff-plate agar-diffusion method; format: functional, organism-based; procedure, shortened: as §2
[8] = system: Photobacterium leiognathi; experiment: Antibacterial activity against Photobacterium leiognathi Sh1 at 0.1 to 0.25 ug/mL; format: functional, organism-based
[9] = system: CAKI-1; experiment: Cytotoxicity against human Caki1 cells assessed as cell growth at 10^-5 M after 48 hrs by SRB assay; format: functional; settings: CAKI-1, 48 h, read-out: Activity; procedure, shortened: as §4
[10] = system: Photobacterium leiognathi; experiment: Antibacterial activity against Photobacterium leiognathi Sh1 assessed as inhibition of bacterial luminescence at 0.025 mg/mL after 10 mins by bioluminometry-based chronic action test; format: functional; set-up: scale not given: the % may be the effect or the level left; settings: in the assay text read “after 16 to 18 hrs” for “after 10 mins”
Procedure, shortened: (§6)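 Chronic (growth plus luminescence) test with P. leiognathi Sh1 at 10^5 cells/mL in chloride solution, compounds added in DMSO. After 10 min at 25 °C, growth medium added at 1:50 and the mix incubated 16–18 h at 30 °C. Luminescence then measured by bioluminometer as % of untreated control. Tetracycline reference.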

[11] = system: MDA-MB-231; experiment: Cytotoxicity against human MDA-MB-231 cells assessed as cell growth at 10^-5 M after 48 hrs by SRB assay; format: functional; settings: MDA-MB-231, 48 h, read-out: Activity; procedure, shortened: as §4
[12] = system: HL-60(TB); experiment: Cytotoxicity against human HL-60(TB) cells assessed as cell growth at 10^-5 M after 48 hrs by SRB assay; format: functional; settings: HL-60, 48 h, read-out: Activity
Procedure, shortened: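 NCI one-dose primary screen on the 60-line human tumour panel. Cells were inoculated and preincubated 24–48 h. Compound was added at 10^-5 M with 48 h continuous exposure. Sulforhodamine B protein staining was read spectrophotometrically. Results are percent growth relative to untreated control cells.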

[13] = system: Photobacterium leiognathi; experiment: Antibacterial activity against Photobacterium leiognathi Sh1 assessed as inhibition of bacterial luminescence at 0.25 mg/mL after 10 mins by bioluminometry-based chronic action test; format: functional; set-up: scale not given: the % may be the effect or the level left; settings: in the assay text read “after 16 to 18 hrs” for “after 10 mins”; procedure, shortened: as §6
[14] = system: LOX IMVI; experiment: Cytotoxicity against human LOXIMVI cells assessed as cell growth at 10^-5 M after 48 hrs by SRB assay; format: functional; settings: read-out: Activity; procedure, shortened: as §4
[15] = system: Photobacterium leiognathi; experiment: Antibacterial activity against Photobacterium leiognathi Sh1 assessed as inhibition of bacterial luminescence at 0.025 mg/mL after 10 mins by bioluminometry-based acute action test; format: functional; set-up: scale not given: the % may be the effect or the level left; procedure, shortened: as §5
[16] = system: SK-MEL-5; experiment: Cytotoxicity against human SK-MEL-5 cells assessed as cell growth at 10^-5 M after 48 hrs by SRB assay; format: functional; settings: SK-MEL-5, 48 h, read-out: Activity; procedure, shortened: as §1
[17] = system: PC-3; experiment: Cytotoxicity against human PC3 cells assessed as cell growth at 10^-5 M after 48 hrs by SRB assay; format: functional; settings: PC-3, 48 h, read-out: Activity; procedure, shortened: as §1
[18] = system: SNB-75; experiment: Cytotoxicity against human SNB75 cells assessed as cell growth at 10^-5 M after 48 hrs by SRB assay; format: functional; settings: SNB-75, 48 h, read-out: Activity; procedure, shortened: as §1
[19] = system: Escherichia coli; experiment: Antibacterial activity against Escherichia coli at 1 to 5 mg/mL after 24 hrs by stiff-plate agar-diffusion method; format: functional, organism-based; procedure, shortened: as §3
[20] = system: Staphylococcus aureus; experiment: Antibacterial activity against Staphylococcus aureus at 1 to 5 mg/mL after 24 hrs by stiff-plate agar-diffusion method; format: functional, organism-based; procedure, shortened: as §3
[21] = system: CCRF-CEM; experiment: Cytotoxicity against human CCRF-CEM cells assessed as cell growth at 10^-5 M after 48 hrs by SRB assay; format: functional; settings: read-out: Activity; procedure, shortened: as §4
[22] = system: SR; experiment: Cytotoxicity against human SR cells assessed as cell growth at 10^-5 M after 48 hrs by SRB assay; format: functional; settings: read-out: Activity; procedure, shortened: as §1
[23] = system: UO-31; experiment: Cytotoxicity against human UO31 cells assessed as cell growth at 10^-5 M after 48 hrs by SRB assay; format: functional; settings: UO-31, 48 h, read-out: Activity; procedure, shortened: as §1
[24] = system: K562; experiment: Cytotoxicity against human K562 cells assessed as cell growth at 10^-5 M after 48 hrs by SRB assay; format: functional; settings: K562, 48 h, read-out: Activity; procedure, shortened: as §4
[25] = system: Photobacterium leiognathi; experiment: Antibacterial activity against Photobacterium leiognathi Sh1 assessed as inhibition of bacterial luminescence at 0.1 mg/mL after 10 mins by bioluminometry-based acute action test; format: functional; set-up: scale not given: the % may be the effect or the level left; procedure, shortened: as §5
[26] = system: MOLT-4; experiment: Cytotoxicity against human MOLT4 cells assessed as cell growth at 10^-5 M after 48 hrs by SRB assay; format: functional; settings: MOLT-4, 48 h, read-out: Activity; procedure, shortened: as §1
[27] = system: Photobacterium leiognathi; experiment: Antibacterial activity against Photobacterium leiognathi Sh1 assessed as inhibition of bacterial luminescence at 0.1 mg/mL after 10 mins by bioluminometry-based chronic action test; format: functional; set-up: scale not given: the % may be the effect or the level left; settings: in the assay text read “after 16 to 18 hrs” for “after 10 mins”; procedure, shortened: as §6

Question: What does the source list for `COc1ccc(-c2nn3c(SCC(=O)O)nc4ccccc4c3nc2=O)cc1`?
Answer: growth at 10 µM [1]: 94.9%; Activity [2]: inactive; Activity [3]: inactive; growth at 10 µM [4]: 94.7%; growth at 10 µM [5]: 95.9%; Activity [6]: 0%; Activity [7]: inactive; Activity [8]: inactive; growth at 10 µM [9]: 91.4%; Activity [10]: 88.9%; growth at 10 µM [11]: 89.9%; growth at 10 µM [12]: 63.5%; Activity [13]: 45%; growth at 10 µM [14]: 86.9%; Activity [15]: 105%; growth at 10 µM [16]: 95.4%; growth at 10 µM [17]: 91.7%; growth at 10 µM [18]: 93.9%; Activity [19]: inactive; Activity [20]: inactive; growth at 10 µM [21]: 90.7%; growth at 10 µM [22]: 65.8%; growth at 10 µM [23]: 91.6%; growth at 10 µM [24]: 80.9%; Activity [25]: 80%; growth at 10 µM [26]: 84.8%; Activity [27]: 191.5%
